Only some compounds are listed: those with a hit (about 2.6% of all), similar ones and a draw of the others.
ARFGAP1 inhibitor = inhibitors of rat ARFGAP1 GAP activity, primary screen, biochemical, fluorescence polarization, GDP tracer; ADP-ribosylation factor GTPase-activating protein 1 (Rattus norvegicus), Q62848; inhibition, % at 16.5 µM; Arfgap1-stimulated ARF1 GTP hydrolysis, GDP FP detection; 360,000 tested, 0.26% active;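 active = inhibition above a per-plate limit, mean inhibition of low control wells plus 3 SD, cut at about 25% in these data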;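 note: 0% = DMSO wells with enzyme and 100% = wells lacking Arfgap1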
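System: truncated rat Arfgap1 GAP domain / Medium: HEPES-based buffer, pH 7.5 / Also added: N-terminally truncated human ARF1-GTP substrate / Incubation: enzyme reaction 120 min at 25 °C after 20 min preincubation / Measured by: FP of antibody-bound GDP Alexa 633 tracer, ex 620/em 688 nm / Replicates: singlicate, each compound tested once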
ASAP1 GAP inh = inhibitors of human ASAP1 ArfGAP activity, primary screen, biochemical, fluorescence polarization; Arf-GAP with SH3 domain, ANK repeat and PH domain-containing protein 1 (Homo sapiens), …; ASAP1-stimulated ARF1 GTP hydrolysis, GDP FP detection; inhibition, % at 16.5 µM; 360,000 tested, 0.19% active; in the data active = inhibition above about 25%;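 note: 0% = vehicle with enzyme and substrate and 100% = no enzyme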
esBAF inh = Bmi1 luciferase reporter increase in mESCs, primary screen, esBAF inhibitor project, mouse ES cells, Bmi1 luciferase knock-in, single point; 24 h; 100% = twice the neutral-well signal; reporter increase, % at 12.5 µM; 350,000 tested, 2% active; AID 602393, 2012; in the data active = activation above about 40%;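 note: 0% = median of the plate's neutral control wells and 100% = double that signal; a rise in the Bmi1 reporter signal indicates esBAF inhibition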
SMARCA2 activ = SMARCA2 (BRM) function activators, primary screen, cell-based, luminescence, high throughput. MG213 cells, MMTV-luciferase reporter, dexamethasone, overnight. activation, % at 9.1 µM. 370,000 tested, 1% active; in the data active = activation above about 7.8%;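 note: 0% = vehicle wells and 100% = reference activator wells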
ARFGAP1 inh conf = ARFGAP1 inhibitor hit confirmation, biochemical, fluorescence polarization, triplicate; shares compounds with ARFGAP1 inhibitor; ARFGAP1-stimulated ARF1 GTP hydrolysis, GDP tracer FP; inhibition, % at 16.5 µM; 890 tested, 30% active;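 active = average inhibition over triplicates above the hit cutoff set in the earlier primary screen, cut at about 25% in these data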;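 note: 0% = Arfgap1 plus ARF1-GTP with DMSO and 100% = wells lacking Arfgap1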
Target sequence (Q62848 whole entry, looked up): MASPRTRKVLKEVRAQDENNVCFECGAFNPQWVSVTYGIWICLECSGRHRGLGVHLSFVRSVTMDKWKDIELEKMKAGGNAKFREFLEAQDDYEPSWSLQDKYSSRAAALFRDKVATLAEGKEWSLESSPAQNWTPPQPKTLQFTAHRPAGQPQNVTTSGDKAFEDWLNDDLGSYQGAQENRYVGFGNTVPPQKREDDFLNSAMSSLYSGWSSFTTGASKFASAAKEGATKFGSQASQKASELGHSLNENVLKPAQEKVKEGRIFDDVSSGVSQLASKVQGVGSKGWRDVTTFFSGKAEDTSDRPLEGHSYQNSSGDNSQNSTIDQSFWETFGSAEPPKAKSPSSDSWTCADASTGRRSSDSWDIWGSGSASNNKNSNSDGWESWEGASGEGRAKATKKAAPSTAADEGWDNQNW
Starred values were filed as active, the others as inactive; nt = not tested or not shown.

SMILES	ARFGAP1 inhibitor	ASAP1 GAP inh	esBAF inh	SMARCA2 activ	ARFGAP1 inh conf
COC(=O)c1c(C)[nH]c(C)c1-c1ccccc1	24.8*	10.1	-7.8	0.4	6.6
CC(=O)c1ccc(Nc2nc(-c3ccccc3)nc3ccccc23)cc1	-8.5	7.7	-1.2	-1.9	nt
COc1cccc(C(=O)Cn2c(Br)nc3c2c(=O)n(C)c(=O)n3C)c1	27.8*	0.0	9.4	-1.5	5.2
CC(C)(C)c1cc[n+](-c2nc([O-])sc2C=O)cc1	27.2*	-2.5	nt	0.3	0.1
N#Cc1ccc(C(=O)NN2C(=O)NC3(CCCCC3)C2=O)cc1	-15.0	0.8	3.4	2.9	nt
CC(=O)NC[C@H]1[C@H](c2ccc(-c3ccccc3)cc2)[C@H](CO)N1C(=O)C1CCC1	nt	nt	9.8	nt	nt
O=C(NCc1ccccc1)C(c1ccncc1)n1c(=O)c(-c2cc3ccccc3[nH]2)nc2ccccc21 (stereo not drawn)	24.9*	13.2	nt	0.8	21.0
O=C(Oc1cccnc1)c1ccccc1[N+](=O)[O-]	25.4*	-13.7	nt	1.3	6.0
CCOc1ccc(-c2cc(C(=O)NCc3ccc(F)cc3)[nH]n2)c(C)c1	-9.0	5.8	1.8	-1.1	nt
CCCC(=O)Nc1ccc2c(c1)C(=O)N(C)[C@H]1CC[C@H](CC(=O)NCc3ccccc3Cl)O[C@H]1CO2	nt	nt	3.6	nt	nt
O=C(C[C@@H]1CC[C@H]2[C@@H](COC[C@@H](O)CN2Cc2ccc(Oc3ccccc3)cc2)O1)N1CCCCC1	nt	nt	14.2	nt	nt
C[C@@H]1CN([C@H](C)CO)C(=O)Cc2cc(NC(=O)C3CC3)ccc2O[C@H]1CN(C)C	nt	nt	1.4	nt	nt
CCOC(=O)CNC(=O)c1c(C)nn(C)c1Cl	24.6*	6.2	nt	2.5	3.2
COCCC1CCCCN1C(=O)c1cc(COc2cccc(C(C)=O)c2)on1 (stereo not drawn)	25.4*	8.2	64.7*	-1.8	-11.0
CCC(=O)N1C[C@H](O)COC[C@H]2O[C@@H](CC(=O)N3CCCCC3)CC[C@@H]21	nt	nt	7.1	nt	nt
CC(C)CCC(CCNCc1ccccn1)c1ccc(Cl)cc1 (stereo not drawn)	30.9*	4.3	-7.5	4.5	-9.0
NC(Cc1ccc(C(F)(F)F)cc1)c1csc(NC(=O)Nc2ccccc2Cc2ccccc2)n1 (stereo not drawn)	32.8*	-5.1	4.4	-2.9	10.9
COCC(=O)N1[C@@H]2CN(C(=O)Nc3cc(F)ccc3F)c3ccccc3[C@@H]2[C@@H]1CO	nt	nt	-1.2	nt	nt
COc1ccc(CCNC(=S)N2CCN(S(=O)(=O)c3ccc(C)cc3)CC2)cc1	26.9*	4.9	nt	-0.7	3.7
O=C(Cc1cccnc1)N1[C@H](CO)[C@H](c2ccccc2)[C@@H]1CNCC1CCC1	nt	nt	1.1	nt	nt
O=C(Cn1c2ccc(F)cc2c2nc3n(c(=O)c21)CCS3)Nc1ccccc1C(F)(F)F	30.2*	22.2	nt	-2.5	41.8*
O=C(N/N=C/c1ccc2c(c1)OCO2)c1ccc2c(c1)OCO2	15.9	4.5	36.4	1.8	nt
CN1/C(=C/C2CC(=O)NC2=O)C(C)(C)c2ccccc21 (stereo not drawn)	30.6*	-0.4	2.9	4.0	-4.5
C[C@@H]1CCCCO[C@H](CN(C)C(=O)Nc2ccc3c(c2)OCO3)[C@H](C)CN([C@@H](C)CO)C(=O)c2cc(NS(C)(=O)=O)ccc2O1	nt	nt	3.9	nt	nt
C=CCOc1ccc(/C=C/C(=O)Nc2ccc(C(=O)NC)cc2)cc1	28.8*	18.6	-7.7	1.1	36.7*
Cc1cccc(/C=N/Nc2ccc3ccccc3n2)c1	25.2*	12.7	-80.4	-5.2	3.4
O=C(Nc1ccc(Cl)c(Cl)c1)N[C@H]1CC[C@H](CCn2cc(C3CC3)nn2)O[C@H]1CO	nt	nt	-0.4	nt	nt
CC(=O)N1CCc2c(sc(NC(=O)c3ccc(S(=O)(=O)N(C)CC4CCCO4)cc3)c2C(N)=O)C1 (stereo not drawn)	28.9*	4.1	-4.0	-7.9	0.6
O=C(N/N=C/c1cccc([N+](=O)[O-])c1)c1ccc(COc2ccccc2-c2ccccc2)cc1	34.5*	8.1	nt	-0.3	1.8
